INS-1E GSIS act: GLuc luminescence reporter in INS-1E cells, primary screen for activators of glucose-dependent secretion of insulin | INS-1E GLuc reporter insulin secretion, 2-3 h | activation, % at 16.6 µM | hit rate 0.61% among 370,000;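 active = lowest replicate activation of at least 40%, so every replicate reaches that level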
SIRT5 inh: sirtuin-5 (human) deacylase inhibition | hit rate 1.1% among 330,000 | Purified SirT5, succinyl-peptide AMC, trypsin-coupled fluorescence | inhibition, % at 15 µM; in the data active = inhibition above about 15%; inconclusive = no clear call, values can overlap the other calls
Target sequence (Q9NXA8 whole entry, looked up): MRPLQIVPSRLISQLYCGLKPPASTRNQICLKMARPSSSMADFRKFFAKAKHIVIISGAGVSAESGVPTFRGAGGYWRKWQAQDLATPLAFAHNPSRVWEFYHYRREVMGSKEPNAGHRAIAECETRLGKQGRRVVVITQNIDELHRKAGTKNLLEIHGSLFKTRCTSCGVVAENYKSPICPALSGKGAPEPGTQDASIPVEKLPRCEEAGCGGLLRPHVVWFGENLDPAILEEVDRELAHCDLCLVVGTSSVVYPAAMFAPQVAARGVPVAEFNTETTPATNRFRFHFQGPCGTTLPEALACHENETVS
S100A4 MyoIIA: S100A4-myosin IIA interaction inhibition; P26447; S100A4/TAMRA-MyoIIA peptide fluorescence polarization; inhibition, % at 10.7 µM; hit rate 0.14% among 360,000; AID 652163;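 active = mean inhibition of at least 70% across replicates, with every replicate also reaching that level; inconclusive = mean inhibition reaches 70% but some replicates fall short; inactive = mean inhibition below 70%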
Target sequence (P26447 whole entry, looked up): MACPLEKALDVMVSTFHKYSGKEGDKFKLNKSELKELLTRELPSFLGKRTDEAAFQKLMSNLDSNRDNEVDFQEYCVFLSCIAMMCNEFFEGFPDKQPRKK
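Test system: S100A4 monomer protein. Medium: HEPES buffer with Ca2+, pH 7.2. Reagent: fluorescent myosin IIA peptide, 5 nM. Compound dosing: single-point compound testing. Timing: 5 min between mix addition and reading. Benchmarks: DMSO neutral and TFP positive wells.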
ERp5 block: ERp5 (human) disulfide isomerase inhibition; Q15084; ERp5 insulin aggregation, absorbance 650 nm, 90 min; inhibition, % at 9.99 µM; hit rate 0.05% among 350,000;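 active = mean replicate inhibition above about 25%, with every replicate also reaching it, limit read from the data, passing the limit was not always enough; inconclusive = only one of those two criteria met; inactive = neither criterion met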
PDI inh: inhibitors of human protein disulfide isomerase; P07237; hit rate 0.052% among 350,000; PDI insulin aggregation turbidity, A650, 90 min; inhibition, % at 10 µM;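 active = mean inhibition across replicates of 30% or more, whatever share of single replicates reach that level; inconclusive = mean inhibition below 30% while every single replicate reaches 30%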
A number is an active result; – = inactive; ? = inconclusive; · = not tested or not shown. Rows were chosen to be rich in hits. Some 1.5% of all compounds tested hit in one or more screens of this group.

SMILES	INS-1E GSIS act	SIRT5 inh	S100A4 MyoIIA	ERp5 block	PDI inh
COc1ccccc1-c1ccc2c(c1)O[C@@H](CN(C)C)[C@@H](C)CN([C@H](C)CO)S2(=O)=O	–	–	–	–	·
Cc1ccc(S(=O)(=O)Nc2ccc(N(C)C)cc2)cc1	–	112	–	–	–
O=[N+]([O-])c1cccc(-c2ccc(/C=N/NC(=S)Nc3ccccc3)o2)c1	–	·	·	·	–
CCOc1ccc(C(=O)NCC(=O)Nc2cc(C)ccn2)cc1OCC	44	–	–	–	–
C[C@@H]1CN([C@H](C)CO)S(=O)(=O)c2ccc(C#C[C@@H](C)O)cc2O[C@H]1CN(C)Cc1ccc(-c2ccccc2)cc1	–	30	–	–	·
C[C@]12CC[C@@H]3c4ccc(O[C@@H]5O[C@H](C(=O)O)[C@@H](O)[C@H](O)[C@H]5O)cc4CC[C@H]3[C@@H]1C[C@@H](O)[C@@H]2O	–	–	–	–	?
COc1cccc(CNC(=O)C[C@H]2CC[C@H]3[C@H](COc4ccc(NS(=O)(=O)c5ccccc5F)cc4C(=O)N3C)O2)c1	–	20	–	–	·
COC(=O)[C@]1(Cc2ccccc2)N[C@H](CN(C)C(=O)NC(C)C)[C@@H]2C(=O)N(C)C(=O)[C@@H]21	–	·	–	–	–
C[C@H](CO)N1C[C@H](C)[C@H](CN(C)C(=O)C2CCOCC2)Oc2ncc(C#CC(C)(C)O)cc2C1=O	–	–	–	–	·
CCOC(=O)C1=C(C)NC(=S)N(C(C)=O)C1c1ccc(Cl)cc1 (stereo not drawn)	–	·	·	·	–
COc1ccc(CNC(N)=O)cc1OC	·	·	·	·	–
COc1cc(NC(=O)c2c(-c3ccccc3Cl)noc2C)c2ncccc2c1	51	–	–	–	–
COc1ccc(C2c3ccc(O)cc3Oc3ncn4nc(-c5cccnc5)nc4c32)cc1OC (stereo not drawn)	–	–	–	–	41
O=C(C[C@@H]1CC[C@H]2NC[C@H](O)COC[C@@H]2O1)NCc1ccc(Oc2ccccc2)cc1	–	–	–	–	·
COCCCNC(=O)CCn1c(=O)c2ccccc2n(Cc2cccc([N+](=O)[O-])c2)c1=O	–	29	–	–	–
C[C@H](CO)N1C[C@H](C)[C@H](CN(C)C(=O)Nc2ccc(C(F)(F)F)cc2)OCCCC[C@H](C)Oc2ccc(NS(=O)(=O)c3ccccc3)cc2C1=O	–	–	–	–	·
O=C([C@H]1[C@H](CO)[C@H]2Cn3c(ccc(C4=CCCC4)c3=O)[C@@H]1N2)N1CCCCC1	–	–	·	–	·
CN(C)CC(=O)Nc1ccc2c(c1)[C@@H]1C[C@@H](CC(=O)NCC3CC3)O[C@@H](CO)[C@@H]1O2	–	–	–	–	·
CN(C)CC(=O)Nc1ccc2c(c1)[C@@H]1C[C@@H](CC(=O)NCc3cc(F)ccc3F)O[C@H](CO)[C@@H]1O2	–	–	–	–	·
COc1ccc(S(=O)(=O)Nc2ccc3c(c2)[C@@H]2C[C@H](CC(=O)O)O[C@H](CO)[C@@H]2O3)cc1	–	–	–	–	·
O=C(COc1ccccc1)Nc1sc2c(c1C(=O)NCc1cccnc1)CCCC2	92	·	·	·	–
O=C(NCC[C@H]1CC[C@@H](NS(=O)(=O)c2cccc(F)c2)[C@H](CO)O1)C1CCOCC1	–	–	–	–	·
O=C(NCC1CCCO1)C1CCC(N2C(=O)c3ccccc3C2=O)CC1 (stereo not drawn)	81	·	·	·	–
COc1cc(OC)c2c3c(c(C4CCCCC4)nc2c1)CCC3	266	·	–	–	–
C[C@H](CO)N1C[C@H](C)[C@@H](CN(C)C(=O)Nc2ccc3c(c2)OCO3)OCCCC[C@H](C)Oc2ccc(NC(=O)Nc3ccc(C(F)(F)F)cc3)cc2C1=O	–	–	–	–	·
SMILES	INS-1E GSIS act	SIRT5 inh	S100A4 MyoIIA	ERp5 block	PDI inh
COCCNC(=O)CCCn1c(=O)c2cc(OC)c(OC)cc2n(CC(=O)c2cccc(OC)c2)c1=O	–	19	–	–	–
C[C@@H]1CN([C@@H](C)CO)C(=O)c2cccc(NC(=O)C3CCOCC3)c2O[C@@H]1CN(C)Cc1ccc2c(c1)OCO2	–	·	–	–	·
CO[C@H]1CN(C)C(=O)c2cc(NC(=O)Nc3ccc(F)cc3)ccc2OC[C@@H](C)NC[C@H]1C	–	–	–	–	·
CCOC(=O)C1=C(COC(=O)Cc2ccccc2F)NC(=O)NC1C (stereo not drawn)	42	–	–	–	–
CCC(=O)Nc1ccc2c(c1)C(=O)N(C)[C@@H]1CC[C@@H](CC(=O)NC3Cc4ccccc4C3)O[C@H]1CO2	–	–	–	–	·
COc1cc(NC(=O)COC(=O)CNC(=O)c2ccc(C)cc2)c(C)cc1[N+](=O)[O-]	–	20	–	–	–
Cn1cc(C(=O)NCc2ccc(Cl)cc2)c(=O)c2cc(S(=O)(=O)N3CCOCC3)ccc21	–	–	–	·	–
C[C@@H]1CN([C@@H](C)CO)S(=O)(=O)c2ccc(C#Cc3ccc(F)cc3)cc2O[C@H]1CN(C)C(=O)NC1CCCCC1	–	19	–	–	·
